# The list is not random: actives were taken first. Their share in the collection is about 2.4%.
# NPY Y1 blocker: blocks the human neuropeptide Y Y1 receptor | HEK293-CNG Y1 cells, membrane potential fluorescence; NPY at EC95, then isoproterenol | inhibition, % at 3.6 µM | actives 1% (n = 200,000);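 active = inhibition above the campaign mean inhibition of all tested compounds plus 3 SD, cut at about 20% in these data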
#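 Material: Y1- and CNG-channel-expressing HEK293 cells / Probe or stimulus: NPY 25 nM then isoproterenol 1 µM plus Ro 20-1724 25 µM / Doses: 3.6 µM single dose, DMSO 0.4% / Schedule: compound incubation 1 h at room temperature, readout 45 min post-stimulation / Signal: membrane potential fluorescence / Benchmarks: isoproterenol-only wells as full block versus NPY-plus-isoproterenol wells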
# S1P4 agonist: agonists of human S1P4 receptor; O95977; S1P4-expressing cell line, agonist reporter assay; activation, % at 4.98 µM; actives 0.35% (n = 220,000); in the data active = activation above about 11%
# NPY-Y2 antag: antagonists of human neuropeptide Y receptor Y2; P49146; NPY-Y2 expressing cells, antagonist mode; inhibition, % at 2.7 µM; actives 0.99% (n = 140,000)
# Target sequence (P49146 whole entry, looked up): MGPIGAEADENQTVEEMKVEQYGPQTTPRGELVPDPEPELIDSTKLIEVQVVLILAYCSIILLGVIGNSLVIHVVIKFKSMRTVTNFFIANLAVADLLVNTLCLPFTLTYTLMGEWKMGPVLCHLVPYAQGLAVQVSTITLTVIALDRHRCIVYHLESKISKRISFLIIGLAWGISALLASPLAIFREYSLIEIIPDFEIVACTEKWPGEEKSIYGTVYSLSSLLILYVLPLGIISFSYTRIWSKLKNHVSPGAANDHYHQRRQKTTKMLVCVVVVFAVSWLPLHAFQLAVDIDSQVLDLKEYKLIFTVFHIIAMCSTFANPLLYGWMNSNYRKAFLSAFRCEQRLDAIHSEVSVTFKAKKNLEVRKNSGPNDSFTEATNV
# S1P4 antag: blocks the human S1P4 receptor; O95977; S1P4-expressing cells, antagonist mode, reporter read-out; inhibition, % at 4.98 µM; actives 0.26% (n = 220,000); AID 1510; in the data active = inhibition above about 29%
# NPY-Y2 PAM-ag: human NPY-Y2 potentiation or agonism, primary screen | activation, % at 3.6 µM | cells expressing NPY-Y2, potentiator/agonist read-out | actives 0.45% (n = 220,000) | P49146 | AID 1359; in the data active = activation above about 27%;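 also: cells stimulated with NPY near EC25 plus isoproterenol at EC100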
# NPY-Y1 PAM-ag: potentiators or agonists of human neuropeptide Y receptor Y1 | P25929 | NPY-Y1 expressing cells, potentiator/agonist activation | activation, % at 3.6 µM | actives 0.37% (n = 220,000) | AID 1304; in the data active = activation above about 33%, passing the limit was not always enough;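 also: cells stimulated with NPY at EC10 then isoproterenol at EC100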
# NPY-Y1 antag ct: human NPY-Y1 antagonism in NPY-Y2 counter-screen. actives 19% (n = 710). shares compounds with NPY-Y2 antag. AID 1256. cell-based NPY-Y1 antagonism counterscreen. inhibition, % at 3.6 µM; in the data active = inhibition above about 20%;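 also: cells challenged with NPY then isoproterenol with cAMP sensed through a CNG channel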
# NPY-Y2 ant conf: confirmation of human neuropeptide Y receptor Y2 antagonists. shares compounds with NPY-Y2 antag. HEK293 NPY-Y2 CNG channel, membrane potential fluorescence. inhibition, % at 2.8 µM. actives 32% (n = 710). AID 1257;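 active = mean inhibition of triplicate wells above the hit cutoff set in the primary screen, cut at about 17% in these data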
# NPY-Y1 ant conf: human NPY-Y1 antagonism, confirmation; HEK293-CNG NPY-Y1, membrane potential fluorescence, cAMP; NPY challenge against isoproterenol-raised cAMP; inhibition, % at 3.6 µM; shares compounds with NPY Y1 blocker; actives 21% (n = 1,200); in the data active = inhibition above about 20%
# NPY2 antag ctr: antagonizes human NPY-Y2, counter-screen to NPY-Y1 antagonists; shares compounds with NPY Y1 blocker; HEK293 NPY-Y2 CNG membrane potential fluorescence, antagonism; cells given NPY, then isoproterenol; inhibition, % at 3.6 µM; actives 28% (n = 1,200)
# A number is an active result; . = inactive; / = no result given. Rule as the data show it, unless noted: active = inhibition above about 17%; inactive = the rest.
SMILES,NPY Y1 blocker,S1P4 agonist,NPY-Y2 antag,S1P4 antag,NPY-Y2 PAM-ag,NPY-Y1 PAM-ag,NPY-Y1 ant conf,NPY2 antag ctr,others
CNCC(C)COc1ccccc1OCc1ccccc1 (configuration not stated),22,.,.,.,.,.,.,.,
COc1ccc(C(=O)N=S2CCN(C(=O)c3ccc(Cl)cc3)CC2)cc1,/,.,/,.,.,.,/,/,
Cc1cc(SCC(=O)c2cc(C)n(C)c2C)nc2ccccc12,.,.,.,.,.,.,/,/,
O=C(Nc1nnc(-c2ccc3c(c2)CCCC3)o1)c1ccccc1Cl,.,.,.,.,.,.,/,/,
COc1cc(-c2c(C#N)c(N)nc3c2CCCC3)ccc1O,.,.,.,.,.,.,/,/,
CCOc1ccc(CNC(=O)c2ccc(Sc3ccc(Cl)cc3)c(NC(C)=O)c2)cc1,41,.,.,.,.,.,24,20,
CC(C)c1nc(CN(C)C(=O)N[C@H](C(=O)N[C@@H](Cc2ccccc2)C[C@H](O)[C@H](Cc2ccccc2)NC(=O)OCc2cncs2)C(C)C)cs1,.,.,/,.,.,.,/,/,
CCCCCCCC[n+]1cccc2c3ccccc3ccc21,51,.,/,.,.,.,43,26,
CC1(C(=O)Nc2c(F)c(F)c(F)c(F)c2F)CC1(Br)Br (configuration not stated),/,.,/,.,.,.,/,/,
S=c1cnc2ccccc2[nH]1,.,.,/,.,.,.,/,/,
CSc1nc(=S)c2[nH]c(=S)[nH]c2[nH]1,/,.,/,.,.,.,/,/,
CSc1ccc(N=Nc2c(C)[nH]n(C)c2=O)cc1,/,.,/,.,.,.,/,/,
O=C(NC1CC1)c1cc(-c2ccccn2)nc2ccccc12,.,.,.,.,.,.,/,/,
Clc1ccc(CN2CCCCCCC2)cc1Cl,22,.,.,.,.,.,.,.,
O=C(O)C1CCC(Cn2c(SCc3cc(=O)n4cc(Br)ccc4n3)nc3ccsc3c2=O)CC1 (configuration not stated),26,.,/,.,.,.,80,87,
O=C(O)c1cc2c(ccc3ccccc32)o1,32,.,.,.,.,.,.,.,
CCOC(=O)c1c(-c2ccc(C)o2)csc1NC(=O)COC(=O)c1cccs1,.,.,20.0,.,.,.,/,/,NPY-Y1 antag ct=.;NPY-Y2 ant conf=.
Brc1ccc(-c2csc(/N=C/N3CCCC3)n2)cc1,31.9,.,/,.,.,.,31.4,.,
COc1ccc(F)cc1C(=O)C1CCCN(Cc2cccn2-c2ccccn2)C1 (configuration not stated),35,.,/,.,.,.,23,20,
O=C(COc1ccc2oc(-c3ccco3)cc(=O)c2c1)N1CCCCC1,.,.,/,.,.,.,/,/,
CCN(CC(O)COc1ccc(OCC(O)CN(CC)C2CCCCC2)cc1)C1CCCCC1 (configuration not stated),22,.,.,.,.,.,.,32,
N=c1sccn1CC(=O)Nc1ccc([N+](=O)[O-])cc1Cl,/,.,/,.,.,.,/,/,
COc1cnc(-c2ccccn2)nc1Oc1ccc(Cl)c2ccccc12,25,.,.,.,.,.,.,22,
NC(=O)C(c1ccccc1)C1CCCC1 (configuration not stated),.,.,.,.,.,.,/,/,
N#Cc1cc2ccccc2nc1SCC(=O)Nc1ccccc1N1CCOCC1,.,.,17.3,.,.,.,/,/,NPY-Y1 antag ct=.;NPY-Y2 ant conf=.
SMILES,NPY Y1 blocker,S1P4 agonist,NPY-Y2 antag,S1P4 antag,NPY-Y2 PAM-ag,NPY-Y1 PAM-ag,NPY-Y1 ant conf,NPY2 antag ctr,others
Cc1cc(C)cc(OCc2nnc(SCC(=O)N3CCN(c4ccccc4)CC3)o2)c1,20.9,.,.,.,.,.,.,.,
O=C(C1=C[C@@H](c2ccccc2)C[C@@H](OCc2ccc(CO)cc2)O1)N1CCCCCCC1,.,.,/,.,.,.,/,/,
Cc1ccc(/C=C/C(=O)O)cc1S(=O)(=O)NCc1ccco1,.,.,/,.,.,.,/,/,
O=C1CNC(=S)N1CCc1ccccc1Cl,/,.,/,.,.,.,/,/,
CCOC(=O)C1(CCCc2ccccc2)CCN(C(=O)CCOC)CC1,.,.,/,.,.,.,/,/,
O=C(CN1CCOCC1)NNC(=S)Nc1ccc(Cl)cc1,.,.,/,.,.,.,/,/,
Cc1ccc(C(C)C)c(OCc2nn(CC(=O)c3ccc(OC(F)F)cc3)c3[n+]2CCCCC3)c1,31,.,/,.,.,.,.,.,
N#CC(/C(=N/S(=O)(=O)c1cccs1)c1ccccc1)c1nc2ccccc2[nH]1 (configuration not stated),22.6,.,.,.,.,.,21.0,25.6,
Cc1cc(N2CCN(c3cccc(C)c3C)CC2)nc(-c2ccccc2)n1,21,.,.,.,.,.,22,17,
CCCCCCCn1c2c(c(=N)c3c1CCC3)CCCC2,80,.,/,.,.,.,57,43,
CCCCCC(=O)Nc1ccccc1N1CCN(c2ccccc2)CC1,21.8,.,.,.,.,.,.,.,
CCc1ccccc1OCC(=O)Nc1nc(-c2cccnc2)cs1,.,.,/,.,.,.,/,/,
CCCCCCCCCC[n+]1cccc2c3ccccc3ccc21,50,.,/,.,.,.,48,37,
CCCCC(CCC(=O)Nc1ccccc1C(=O)OCC)C(=O)O (configuration not stated),23,.,.,.,.,.,.,.,
COc1ccccc1NC(=O)CSc1nnc(CCC(=O)Nc2ccccc2F)n1C,/,.,/,.,.,.,/,/,
C=CCNC(=O)c1onc(CSc2ccccc2F)c1C(=O)O,.,.,18,.,.,.,/,/,NPY-Y1 antag ct=.;NPY-Y2 ant conf=.
COc1cc2nc(SCc3ccc(Cl)cc3Cl)n(Cc3cccs3)c(=N)c2cc1OC,.,.,.,.,.,.,/,/,
N#Cc1ccc(CSc2nnc(-c3ccccc3)n2Cc2ccco2)cc1,32.8,.,.,.,.,.,.,.,
CC1CCN(C(=O)CSc2nc3ccccc3c(=O)n2Cc2ccc3c(c2)OCO3)CC1,21,.,.,.,.,.,.,.,
COc1ccc(Cl)cc1NC(=S)NNC(=O)c1cccs1,.,.,/,.,.,.,/,/,
COc1ccc(-c2onc(C)c2-c2cnn(-c3ccccc3)c2)c(O)c1C,31,.,/,.,.,.,.,.,
Cc1ccc(SCCC(=O)OCn2nnc3ccccc3c2=O)cc1,22.8,.,/,.,.,.,.,.,

# Screening data (PubChem BioAssay)
